Results on six compounds are retold here after ChEMBL document CHEMBL3244073, “1,2,4-Triazole amino nucleosides. 1-beta-D-3'-Amino-3'-deoxyribofuranosyl-1,2,4-triazole-3-carboxamide and related nucleosides” (1977).

The source made the active and inactive calls. The rule behind the calls is not given here.

One assay concerns P388. Briefly: Cytotoxicity against mouse P388 cells after 72 hrs by hemocytometer-based cell counting method. As to conditions: P388, 72 h, read-out: LD50 (the source's name). Type of assay: functional. The method in brief: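 P-388 mouse lymphoid leukemia cells grown in tissue culture with the nucleoside present; cytotoxicity expressed as the LD50 concentration in µg/mL.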

The subject of another assay is Human alphaherpesvirus 1. The experiment in a line: Antiviral activity against Herpes simplex virus 1 HF assessed as inhibition of virus-induced cytopathogenicity. The assay is classed as functional, organism-based. The method in brief:
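Cytopathogenic effect of HSV-1 strain HF was scored in infected cell cultures exposed to the nucleoside. The procedure was a modified Ehrlich method, as run in earlier work.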
Background: Damage to the host cells serves as the signal in cytopathic effect assays.

With `N/N=C(/N)c1ncn([C@@H]2O[C@H](CO)[C@@H](N)[C@H]2O)n1`, the CC50 with P388 was above 100 µg/mL. Further, the result in the assay on Human alphaherpesvirus 1 was inactive.

With `N[C@H]1[C@@H](O)[C@H](n2cnc(C(=O)NO)n2)O[C@@H]1CO`, the CC50 in the assay on P388 is above 100 µg/mL. In addition, the outcome in the assay on Human alphaherpesvirus 1 was inactive.

For the compound `N/C(=N/O)c1ncn([C@@H]2O[C@H](CO)[C@@H](N)[C@H]2O)n1`, in the assay on P388, the CC50 is above 100 µg/mL. The outcome in the assay on Human alphaherpesvirus 1 was inactive.

Turning to `NC(=O)c1ncn([C@@H]2O[C@H](CO)[C@@H](N)[C@H]2O)n1`, the CC50 with P388 is above 100 µg/mL. The outcome in the assay on Human alphaherpesvirus 1 was inactive.

For `NC(=O)c1ncnn1[C@@H]1O[C@H](CO)[C@@H](N)[C@H]1O`, the CC50 with P388 was above 100 µg/mL. The result in the assay with Human alphaherpesvirus 1 was inactive.

As for `NNC(=O)c1ncn([C@@H]2O[C@H](CO)[C@@H](N)[C@H]2O)n1`, the CC50 in the assay with P388 was above 100 µg/mL. In addition, the outcome in the assay with Human alphaherpesvirus 1 was inactive.
